# Test results taken from ChEMBL document CHEMBL3272325, “Structure-activity relationships of dimeric Catharanthus alkaloids. 1. Deacetylvinblastine amide (vindesine) sulfate” (J Med Chem, 1978).
# Legend:
# [1] = Antitumor activity against mouse Gardner lymphosarcoma cell allografted in mouse at 0.5 to 0.8 mg/kg/day, ip; assay type: functional; conditions: route intraperitoneal
# In short: (§1)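 Sulfate salts given ip on days 1-9 against ROS and GLS in mice; tumor growth scored as percent inhibition versus controls (+++ = 75-100%, ++ = 50-75%, ± = under 25%).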
# [2] = Acute toxicity in ip dosed mouse; assay type: organism-based; conditions: in vivo
# [3] = Antitumor activity against mouse Ridgeway osteogenic sarcoma cells allografted in mouse at 0.5 to 0.8 mg/kg/day, ip; assay type: functional; conditions: route intraperitoneal; in short: as §1
# B16 [4] = assay: Antitumor activity against mouse B16 cells allografted in C57Bl/6 mouse assessed as mean survival time at 0.6 mg/kg/day, ip administered on day 1, 5 and 9 (reference value: 24.6 days); assay type: functional; conditions: route intraperitoneal
# B16 [5] = assay: Antitumor activity against mouse B16 cells allografted in C57Bl/6 mouse assessed as mean survival time at 0.3 mg/kg/day, ip administered on day 5, […] (reference value: 21.5 days); assay type: functional; conditions: route intraperitoneal
# P388 [6] = assay: Antitumor activity against mouse P388 cells allografted in mouse assessed as increase in life span at 0.18 mg/kg/day, ip administered from day 1 to day 9 relative to untreated control; assay type: functional; conditions: route intraperitoneal
# In short: (§2)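 P388 ascites implanted ip in mice, 10 animals per group. Sulfate salts given ip either daily on days 1-9 or as a single dose on day 1. Median life span was calculated using all deaths and survivors. Percent increase in life span was taken over untreated controls. The highest nontoxic dose was noted.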
# B16 [7] = assay: Antitumor activity against mouse B16 cells allografted in C57Bl/6 mouse assessed as mean survival time at 0.15 mg/kg/day, ip administered on day 1, 5 and 9 (reference value: 24.6 days); assay type: functional; conditions: route intraperitoneal
# B16 [8] = assay: Antitumor activity against mouse B16 cells allografted in C57Bl/6 mouse assessed as increase in life span at 0.6 mg/kg/day, ip administered on day 5, 9 and 13 measured for 61 days relative to control; assay type: functional; conditions: route intraperitoneal
# In short: (§3)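 C57BL/6 mice implanted ip with 0.5 mL of B16 melanoma brei. Alkaloid sulfate salts given ip on days 1, 5, 9 or on days 5, 9, 13. Percent increase in life span measured against controls; experiment ended at 61 days.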
# [9] = Toxicity in ip dosed mouse allografted with mouse P1534(J) cells administered from day 1 to day 9; assay type: organism-based; conditions: in vivo, read-out: MNTD
# In short: (§4)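 P1534(J) leukemia implanted subcutaneously in mice. Sulfate salts given ip daily on days 1-9. Read-out was percent inhibition of tumor growth relative to untreated controls. The highest nontoxic dose was recorded.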
# B16 [10] = assay: Antitumor activity against mouse B16 cells allografted in C57Bl/6 mouse assessed as increase in life span at 0.9 mg/kg/day, ip administered on day 5, 9 and 13 measured for 61 days relative to control; assay type: functional; conditions: route intraperitoneal; in short: as §3
# B16 [11] = assay: Antitumor activity against mouse B16 cells allografted in C57Bl/6 mouse assessed as increase in life span at 0.15 mg/kg/day, ip administered on day 5, 9 and 13 measured for 61 days relative to control; assay type: functional; conditions: route intraperitoneal; in short: as §3
# B16 [12] = assay: Antitumor activity against mouse B16 cells allografted in C57Bl/6 mouse assessed as increase in life span at 0.15 mg/kg/day, ip administered on day 1, 5 and 9 measured for 61 days relative to control; assay type: functional; conditions: route intraperitoneal; in short: as §3
# P388 [13] = assay: Antitumor activity against mouse P388 cells allografted in mouse assessed as increase in life span at 0.4 mg/kg/day, ip administered from day 1 to day 9 relative to untreated control; assay type: functional; conditions: route intraperitoneal; in short: as §2
# B16 [14] = assay: Antitumor activity against mouse B16 cells allografted in C57Bl/6 mouse assessed as mean survival time at 1.2 mg/kg/day, ip administered on day 5, […] (reference value: 21.5 days); assay type: functional; conditions: route intraperitoneal
# B16 [15] = assay: Antitumor activity against mouse B16 cells allografted in C57Bl/6 mouse assessed as mean survival time at 0.9 mg/kg/day, ip administered on day 1, 5 and 9 (reference value: 24.6 days); assay type: functional; conditions: route intraperitoneal
# [16] = Toxicity in ip dosed mouse allografted with mouse p388 cells after 1 day; assay type: organism-based; conditions: in vivo, read-out: MNTD; in short: as §2
# P388 [17] = assay: Antitumor activity against mouse P388 cells allografted in mouse assessed as increase in life span at 1.8 mg/kg/day, ip after 1 day; assay type: functional; conditions: 24 h, route intraperitoneal; in short: as §2
# [18] = Toxicity in ip dosed mouse allografted with mouse p388 cells administered from day 1 to day 9; assay type: organism-based; conditions: in vivo, read-out: MNTD; in short: as §2
# P388 [19] = assay: Antitumor activity against mouse P388 cells allografted in mouse assessed as increase in life span at 1.7 mg/kg/day, ip after 1 day; assay type: functional; conditions: 24 h, route intraperitoneal; in short: as §2
# [20] = Antitumor activity against mouse Gardner lymphosarcoma cell allografted in mouse at 0.3 to 0.4 mg/kg/day, ip; assay type: functional; conditions: route intraperitoneal
# In short: (§5)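 Ridgeway osteogenic sarcoma and Gardner lymphosarcoma in mice, with sulfate salts given ip daily on days 1-9. Tumor growth inhibition versus controls scored in bands: +++ = 75-100%, ++ = 50-75%, ± = under 25%.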
# [21] = Antitumor activity against mouse Ridgeway osteogenic sarcoma cells allografted in mouse at 0.3 to 0.4 mg/kg/day, ip; assay type: functional; conditions: route intraperitoneal; in short: as §5
# B16 [22] = assay: Antitumor activity against mouse B16 cells allografted in C57Bl/6 mouse assessed as mean survival time at 0.3 mg/kg/day, ip administered on day 1, 5 and 9 (reference value: 24.6 days); assay type: functional; conditions: route intraperitoneal
# B16 [23] = assay: Antitumor activity against mouse B16 cells allografted in C57Bl/6 mouse assessed as mean survival time at 0.15 mg/kg/day, ip administered on day 5, […] (reference value: 21.5 days); assay type: functional; conditions: route intraperitoneal
# [24] = Antitumor activity against mouse P1534(J) cells allografted in mouse assessed as tumor growth inhibition at 0.2 mg/kg/day, ip administered from day 1 to day 9 relative to unreated control; assay type: functional; conditions: P1534J, route intraperitoneal, read-out: TGI; in short: as §4
# B16 [25] = assay: Antitumor activity against mouse B16 cells allografted in C57Bl/6 mouse assessed as mean survival time at 0.6 mg/kg/day, ip administered on day 5, […] (reference value: 21.5 days); assay type: functional; conditions: route intraperitoneal
# B16 [26] = assay: Antitumor activity against mouse B16 cells allografted in C57Bl/6 mouse assessed as mean survival time at 1.2 mg/kg/day, ip administered on day 1, 5 and 9 (reference value: 24.6 days); assay type: functional; conditions: route intraperitoneal
# B16 [27] = assay: Antitumor activity against mouse B16 cells allografted in C57Bl/6 mouse assessed as increase in life span at 0.3 mg/kg/day, ip administered on day 1, 5 and 9 measured for 61 days relative to control; assay type: functional; conditions: route intraperitoneal; in short: as §3
# B16 [28] = assay: Antitumor activity against mouse B16 cells allografted in C57Bl/6 mouse assessed as increase in life span at 1.2 mg/kg/day, ip administered on day 1, 5 and 9 measured for 61 days relative to control; assay type: functional; conditions: route intraperitoneal
# P388 [29] = assay: Antitumor activity against mouse P388 cells allografted in mouse assessed as increase in life span at 0.6 mg/kg/day, ip administered from day 1 to day 9 relative to untreated control; assay type: functional; conditions: route intraperitoneal; in short: as §2
# [30] = Antitumor activity against mouse P1534(J) cells allografted in mouse assessed as tumor growth inhibition at 0.1 mg/kg/day, ip administered from day 1 to day 9 relative to unreated control; assay type: functional; conditions: P1534J, route intraperitoneal, read-out: TGI; in short: as §4
# P388 [31] = assay: Antitumor activity against mouse P388 cells allografted in mouse assessed as increase in life span at 9 mg/kg/day, ip after 1 day; assay type: functional; conditions: 24 h, route intraperitoneal; in short: as §2
# P388 [32] = assay: Antitumor activity against mouse P388 cells allografted in mouse assessed as increase in life span at 6 mg/kg/day, ip after 1 day; assay type: functional; conditions: 24 h, route intraperitoneal; in short: as §2
# B16 [33] = assay: Antitumor activity against mouse B16 cells allografted in C57Bl/6 mouse assessed as increase in life span at 0.9 mg/kg/day, ip administered on day 1, 5 and 9 measured for 61 days relative to control; assay type: functional; conditions: route intraperitoneal; in short: as §3
# P388 [34] = assay: Antitumor activity against mouse P388 cells allografted in mouse assessed as increase in life span at 4 mg/kg/day, ip after 1 day; assay type: functional; conditions: 24 h, route intraperitoneal; in short: as §2
# P388 [35] = assay: Antitumor activity against mouse P388 cells allografted in mouse assessed as increase in life span at 0.27 mg/kg/day, ip administered from day 1 to day 9 relative to untreated control; assay type: functional; conditions: route intraperitoneal; in short: as §2
# B16 [36] = assay: Antitumor activity against mouse B16 cells allografted in C57Bl/6 mouse assessed as increase in life span at 0.6 mg/kg/day, ip administered on day 1, 5 and 9 measured for 61 days relative to control; assay type: functional; conditions: route intraperitoneal; in short: as §3
# B16 [37] = assay: Antitumor activity against mouse B16 cells allografted in C57Bl/6 mouse assessed as increase in life span at 1.2 mg/kg/day, ip administered on day 5, 9 and 13 measured for 61 days relative to control; assay type: functional; conditions: route intraperitoneal
# B16 [38] = assay: Antitumor activity against mouse B16 cells allografted in C57Bl/6 mouse assessed as mean survival time at 0.9 mg/kg/day, ip administered on day 5, 9 and 13 (reference value: 21.5 days); conditions: route intraperitoneal
# B16 [39] = assay: Antitumor activity against mouse B16 cells allografted in C57Bl/6 mouse assessed as increase in life span at 0.3 mg/kg/day, ip administered on day 5, 9 and 13 measured for 61 days relative to control; assay type: functional; conditions: route intraperitoneal; in short: as §3
# [40] = Antitumor activity against mouse Ridgeway osteogenic sarcoma cells allografted in mouse at 0.5 to 0.7 mg/kg/day, ip; assay type: functional; conditions: route intraperitoneal; in short: as §1
# [41] = Antitumor activity against mouse Gardner lymphosarcoma cell allografted in mouse at 0.5 to 0.7 mg/kg/day, ip; assay type: functional; conditions: route intraperitoneal; in short: as §1
# Blood = assay: Biodistribution in po dosed rat blood using [3H]-labeled drug relative to Iv dosing; assay type: ADME, organism-based; conditions: in vivo
smiles,measurement,setting,value
CC[C@]1(O)C[C@@H]2C[C@](C(=O)OC)(c3cc4c(cc3OC)N(C)[C@H]3[C@@](O)(C(N)=O)[C@H](O)[C@]5(CC)C=CCN6CC[C@]43[C@@H]65)c3[nH]c4ccccc4c3CC[N+]([O-])(C2)C1,TGI,[1],25%
same,LD50,[2],> 10 mg/kg
same,TGI,[3],25%
CC[C@]1(O)C[C@H]2CN(CCc3c([nH]c4ccccc34)[C@@](C(=O)OC)(c3cc4c(cc3OC)N(C)[C@H]3[C@@](O)(C(=O)OC)[C@H](O)[C@]5(CC)C=CCN6CC[C@]43[C@@H]65)C2)C1.O=S(=O)(O)O,MST,B16 [4],51.5 days
same,MST,B16 [5],41.1 days
same,ILS at 0.18 mg/kg/day,P388 [6],136%
same,MST,B16 [7],42.1 days
same,ILS at 0.6 mg/kg/day,B16 [8],91%
same,MTD,[9],0.2 mg/kg/day
same,ILS at 0.9 mg/kg/day,B16 [10],126%
same,ILS at 0.15 mg/kg/day,B16 [11],57%
same,ILS at 0.15 mg/kg/day,B16 [12],71%
same,ILS at 0.4 mg/kg/day,P388 [13],> 263%
same,MST,B16 [14],45.2 days
same,MST,B16 [15],45.3 days
same,MTD at 24 h,[16],9 mg/kg/day
same,LD50,[2],5.8 mg/kg
same,ILS at 1.8 mg/kg/day,P388 [17],159%
same,MTD,[18],0.6 mg/kg/day
same,ILS at 1.7 mg/kg/day,P388 [19],154%
same,TGI,[20],50%
same,TGI,[21],50%
same,MST,B16 [22],49.3 days
same,MST,B16 [23],33.7 days
same,inhibition in vivo at 0.2 mg/kg/day,[24],96%
same,MST,B16 [25],41.1 days
same,MST,B16 [26],41.5 days
same,ILS at 0.3 mg/kg/day,B16 [27],100%
same,ILS at 1.2 mg/kg/day,B16 [28],69%
same,ILS at 0.6 mg/kg/day,P388 [29],> 263%
same,inhibition in vivo at 0.1 mg/kg/day,[30],41%
same,ILS at 9 mg/kg/day,P388 [31],> 263%
same,ILS at 6 mg/kg/day,P388 [32],200%
same,ILS at 0.9 mg/kg/day,B16 [33],84%
same,ILS at 4 mg/kg/day,P388 [34],218%
same,ILS at 0.27 mg/kg/day,P388 [35],181%
same,ILS at 0.6 mg/kg/day,B16 [36],109%
same,ILS at 1.2 mg/kg/day,B16 [37],110%
same,MST,B16 [38],48.7 days
same,ILS at 0.3 mg/kg/day,B16 [39],91%
CC[C@]1(O)C[C@H]2CN(CCc3c([nH]c4ccccc34)[C@@](C(=O)OC)(c3cc4c(cc3OC)N(C)[C@H]3[C@@](O)(C(N)=O)[C@H](O)[C@]5(CC)CCCN6CC[C@]43[C@@H]65)C2)C1.O=S(=O)(O)O,TGI,[40],50%
same,TGI,[41],50%
CC[C@]1(O)C[C@@H]2CN(CCc3c([nH]c4ccccc34)[C@@](C(=O)OC)(c3cc4c(cc3OC)N(C)[C@H]3[C@@](O)(C(N)=O)[C@H](O)[C@]5(CC)C=CCN6CC[C@]43[C@@H]65)C2)C1 [VINDESINE],Drug uptake,Blood,1%
